Results of several laboratories.
Compare with care: the assays were run in different laboratories.
Target: Calcium/calmodulin-dependent protein kinase type IV (CAMK4, Homo sapiens, UniProt Q16566)
One construct used (Q16566 1-473): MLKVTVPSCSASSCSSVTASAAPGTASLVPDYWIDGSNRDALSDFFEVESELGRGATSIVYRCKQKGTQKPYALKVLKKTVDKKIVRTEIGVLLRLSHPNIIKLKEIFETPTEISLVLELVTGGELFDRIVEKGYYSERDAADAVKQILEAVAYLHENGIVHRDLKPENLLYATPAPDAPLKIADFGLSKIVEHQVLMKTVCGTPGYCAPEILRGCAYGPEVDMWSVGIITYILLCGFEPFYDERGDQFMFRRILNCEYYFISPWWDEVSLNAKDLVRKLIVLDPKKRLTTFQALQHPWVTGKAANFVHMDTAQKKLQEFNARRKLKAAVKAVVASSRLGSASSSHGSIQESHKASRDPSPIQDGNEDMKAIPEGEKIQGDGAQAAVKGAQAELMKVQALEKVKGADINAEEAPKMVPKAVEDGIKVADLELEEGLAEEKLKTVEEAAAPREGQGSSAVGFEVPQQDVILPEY

| Compound | assay | conditions | quantity | value |
| --- | --- | --- | --- | --- |
| O=S(=O)(NC1CCC(c2cc(F)ccc2F)(S(=O)(=O)c2ccc(Cl)cc2)CC1)C(F)(F)F (centres unmarked) | cell-free assay, competition with immobilised ligand | 1 µM | remaining binding | 100% |
| CN1CCC2(CC1)NC(=O)c1c(c3ccc(Cl)c(Cl)c3n1C)C2C#N (racemic) | thermal stability, DSF | 10 µM | ΔTm | -0.2 °C |
| O=C(Nc1cnn(-c2csc(C(=O)NC3COC3)c2)c1)Nc1c(F)cccc1Cl | enzyme activity, inhibitor | 5 µM | remaining activity | 98.7% |
| NS(=O)(=O)c1cc(NC(=O)C2(c3ccccc3Cl)CC2)ccc1Oc1cccc(Cl)c1 | cell-free assay, competition with immobilised ligand | 1 µM | remaining binding | 43% |
| CS(=O)(=O)CCNCc1ccc(-c2ccc3ncnc(Nc4ccc(OCc5cccc(F)c5)c(Cl)c4)c3c2)o1 | cell-free assay | 0.5 µM | remaining signal | 107% |
| Cc1c(NC(=O)c2cc(C(N)=O)nc3cc(F)ccc23)c(C(F)(F)F)nn1Cc1ccc(C#N)cc1 | binding, competition with immobilised ligand | 1 µM | remaining binding | 76% |
| CN(C)C1CCN(CC#Cc2nn(C3CCCC3)c3nc(NCc4ccccc4)ncc23)C1 (centres unmarked) | enzyme activity, inhibitor, FRET | 10 µM | inhibition | 23% |
| Oc1cccc(-c2nc(N3CCOCC3)c3oc4ncccc4c3n2)c1 | cell-free assay | 0.5 µM | remaining signal | 103% |
| Cn1c2c(Cl)c(Cl)ccc2c2cc[nH]c(=O)c21 | thermal stability, DSF | 10 µM | ΔTm | 0.4 °C |
| CC/C(=N\NC(=O)NCc1cccc(O)c1)c1ccc(O)c(C)c1O | enzyme activity, inhibitor | 0.1 µM | inhibition | 1.3% |
| O=C(O)[C@H]1[C@H](Cn2nnc3ccccc3c2=O)CC[C@@H]1C(=O)c1ccc(OCCC2CCOCC2)cc1 | cell-free assay, competition with immobilised ligand | 1 µM | remaining binding | 78% |
| CCN(CC)CCNC(=O)c1c(C)[nH]c(/C=C2\C(=O)Nc3ccc(F)cc32)c1C | enzyme activity, inhibitor | 0.3 µM | inhibition | 22% |
| Cn1c2c(c3ccc(Cl)c(Cl)c31)C(C#N)C1(CCOCC1)NC2=O (centres unmarked) | thermal stability, DSF | 10 µM | ΔTm | 0 °C |
| COc1ccc2c(c1)O[C@@H](c1ccc(OC)c(OC)c1)C[C@H]2NC(=O)C1(c2ccc3c(c2)OC(F)(F)O3)CC1 | cell-free assay, competition with immobilised ligand | 1 µM | remaining binding | 89% |
| Cn1c2c(c3ccccc31)C(C#N)C(C)(C)NC2=O (centres unmarked) | thermal stability, DSF | 10 µM | ΔTm | 0 °C |
| Cc1ccc(Nc2nccc(N(C)c3ccc4c(C)n(C)nc4c3)n2)cc1S(N)(=O)=O | cell-free assay, inhibitor | 0.5 µM | remaining signal | 95.9% |
| COc1cc2ncnc(Nc3ccc(Oc4ccccc4)c(C)c3C)c2cc1OC | enzyme activity, inhibitor | 1 µM | inhibition | -2% |
